We go through 19 compounds from ChEMBL document CHEMBL5236607, “Membrane-Active Cyclic Amphiphilic Peptides: Broad-Spectrum Antibacterial Activity Alone and in Combination with Antibiotics” (J Med Chem, 2022).

The source made the active and inactive calls. No cut-off for these calls is given here. Bridge positions count the residues as written; N and C are the ends. Square brackets hold non-standard residues; d marks the D form. Peptide text beside a SMILES is read from it. * marks the point of attachment. X1 = CC[C@H](C)CCCCC(=O)*; Dab = NCC[C@H](N)C(=O)O

A short description of experiment [1]: Therapeutic index, ratio of HC50 for human RBC to MIC for methicillin resistant Staphylococcus aureus ATCC BAA-1556. The method, boiled down:
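Human RBCs washed in PBS pH 7.4 and mixed 1:1 with two-fold peptide dilutions (4% v/v suspension), 2 h at 37 °C. Hemoglobin in supernatant read at 567 nm against PBS (0%) and 1% Triton X-100 (100%). HC50 is the concentration giving 50% hemolysis. Index is HC50 divided by MIC against MRSA.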

For experiment [2], the system named is Staphylococcus aureus. Put plainly: Antibacterial activity against methicillin resistant Staphylococcus aureus ATCC BAA-1556 after 24 hrs by microbroth dilution method. It counts as functional. Background: Broth dilution looks for growth in wells or tubes with falling amounts of substance.
Another experiment relates to Klebsiella pneumoniae. Put plainly: Antibacterial activity against imipenem resistant Klebsiella pneumoniae ATCC BAA-1705 after 24 hrs by microbroth dilution method. Format: functional.
The next experiment has as its system Pseudomonas aeruginosa. Put plainly: Antibacterial activity against Pseudomonas aeruginosa ATCC […] after 24 hrs by microbroth dilution method. Format: functional.
The test system of experiment [3] is Escherichia coli. The experiment can be described thus: Antibacterial activity against Escherichia coli ATCC 25922 after 24 hrs by microbroth dilution method. Format: functional.
Experiment [4] has as its system Staphylococcus aureus. Put plainly: Induction of resistance development in Staphylococcus aureus ATCC 29213 assessed as increase in MIC by microtiter plate reader assay. Format: functional, organism-based. The method, boiled down: (§1)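 Serial passage resistance assay with 2-fold microdilution MICs in 96-well plates. Each passage takes the well with the highest concentration still permitting growth, adjusts it to 0.5 McFarland, and dilutes it to a final 5 × 10^5 CFU/mL for the next passage. Eighteen passages; MIC recorded at each. Triplicate.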

Experiment [5] has as its system Staphylococcus aureus. The experiment can be described thus: Induction of resistance development in methicillin resistant Staphylococcus aureus ATCC BAA-1556 assessed as increase in MIC by microtiter plate reader assay. Format: functional, organism-based. The method in brief:
as §1

Experiment [6] deals with Escherichia coli. Put plainly: Induction of resistance development in Escherichia coli ATCC 25922 assessed as increase in MIC by microtiter plate reader assay. Format: functional, organism-based.
Experiment [7] deals with Escherichia coli. The experiment can be described thus: Induction of resistance development in Escherichia coli ATCC BAA-2452 assessed as increase in MIC by microtiter plate reader assay. Format: functional, organism-based. The method, boiled down:
as §1

For the compound `N=C(N)NCCC[C@@H]1NC(=O)[C@H](CCCNC(=N)N)NC(=O)[C@H](CCCNC(=N)N)NC(=O)[C@H](CCCNC(=N)N)NC(=O)[C@H](Cc2c[nH]c3ccccc23)NC(=O)[C@H](Cc2c[nH]c3ccccc23)NC(=O)[C@H](Cc2c[nH]c3ccccc23)NC(=O)[C@H](Cc2c[nH]c3ccccc23)NC(=O)[C@H](Cc2c[nH]c3ccccc23)NC(=O)[C@H](CCCNC(=N)N)NC(=O)[C@H](CCCNC(=N)N)NC(=O)[C@H](CCCNC(=N)N)NC1=O` (cyclo(RRRRRRRWWWWW)), the TI in experiment [1] came out at 21.9.
In general, MIC refers to the least concentration at which growth counts as inhibited. Low values mean a more susceptible organism, high ones a less susceptible organism. As for `N=C(N)NCCC[C@@H]1NC(=O)[C@H](CCCNC(=N)N)NC(=O)[C@H](CCCNC(=N)N)NC(=O)[C@H](Cc2c[nH]c3ccccc23)NC(=O)[C@H](Cc2c[nH]c3ccccc23)NC(=O)[C@H](Cc2c[nH]c3ccccc23)NC(=O)[C@H](Cc2c[nH]c3ccccc23)NC(=O)[C@H](Cc2c[nH]c3ccccc23)NC(=O)[C@H](Cc2c[nH]c3ccccc23)NC(=O)[C@H](Cc2c[nH]c3ccccc23)NC(=O)[C@H](CCCNC(=N)N)NC(=O)[C@H](CCCNC(=N)N)NC1=O` (cyclo(RRRRRWWWWWWW)), the MIC in the experiment on Staphylococcus aureus [2], against Klebsiella pneumoniae, in the experiment on Pseudomonas aeruginosa and against Escherichia coli [3] was greater than 256 µg/mL each time. The TI in experiment [1] is greater than 0.45.
As to `N=C(N)NCCC[C@@H]1NC(=O)[C@H](CCCNC(=N)N)NC(=O)[C@H](CCCNC(=N)N)NC(=O)[C@H](Cc2c[nH]c3ccccc23)NC(=O)[C@H](Cc2c[nH]c3ccccc23)NC(=O)[C@H](Cc2c[nH]c3ccccc23)NC(=O)[C@H](Cc2c[nH]c3ccccc23)NC(=O)[C@H](Cc2c[nH]c3ccccc23)NC(=O)[C@H](Cc2c[nH]c3ccccc23)NC(=O)[C@H](CCCNC(=N)N)NC(=O)[C@H](CCCNC(=N)N)NC1=O` (cyclo(RRRRRWWWWWW)), the MIC with Staphylococcus aureus [2], with Klebsiella pneumoniae, against Pseudomonas aeruginosa and against Escherichia coli [3] was greater than 256 µg/mL in each case. Further, in experiment [1], the TI was greater than 0.54.
Regarding `N=C(N)NCCC[C@@H]1NC(=O)[C@H](CCCNC(=N)N)NC(=O)[C@H](CCCNC(=N)N)NC(=O)[C@H](Cc2c[nH]c3ccccc23)NC(=O)[C@H](Cc2c[nH]c3ccccc23)NC(=O)[C@H](Cc2c[nH]c3ccccc23)NC(=O)[C@H](Cc2c[nH]c3ccccc23)NC(=O)[C@H](Cc2c[nH]c3ccccc23)NC(=O)[C@H](Cc2c[nH]c3ccccc23)NC(=O)[C@H](CCCNC(=N)N)NC1=O`, in [1], the TI came to 0.59.
On to `N=C(N)NCCC[C@@H]1NC(=O)[C@H](CCCNC(=N)N)NC(=O)[C@H](CCCNC(=N)N)NC(=O)[C@H](Cc2c[nH]c3ccccc23)NC(=O)[C@H](Cc2c[nH]c3ccccc23)NC(=O)[C@H](Cc2c[nH]c3ccccc23)NC(=O)[C@H](Cc2c[nH]c3ccccc23)NC(=O)[C@H](CCCNC(=N)N)NC1=O` (cyclo(RRRRWWWW)), for which the TI in [1] was 43.8.
In the case of `N=C(N)NCCC[C@@H]1NC(=O)[C@H](CCCNC(=N)N)NC(=O)[C@H](Cc2c[nH]c3ccccc23)NC(=O)[C@H](Cc2c[nH]c3ccccc23)NC(=O)[C@H](Cc2c[nH]c3ccccc23)NC(=O)[C@H](Cc2c[nH]c3ccccc23)NC(=O)[C@H](Cc2c[nH]c3ccccc23)NC(=O)[C@H](CCCNC(=N)N)NC1=O` (cyclo(RRRWWWWW)), the TI in [1] came to 0.63.
Take `N=C(N)NCCC[C@@H]1NC(=O)[C@H](CCCNC(=N)N)NC(=O)[C@H](CCCNC(=N)N)NC(=O)[C@H](Cc2c[nH]c3ccccc23)NC(=O)[C@H](Cc2c[nH]c3ccccc23)NC(=O)[C@H](Cc2c[nH]c3ccccc23)NC(=O)[C@H](Cc2c[nH]c3ccccc23)NC(=O)[C@H](Cc2c[nH]c3ccccc23)NC(=O)[C@H](CCCNC(=N)N)NC(=O)[C@H](CCCNC(=N)N)NC1=O`: the TI in experiment [1] came out at 57.5.
Consider `N=C(N)NCCC[C@@H]1NC(=O)[C@H](CCCNC(=N)N)NC(=O)[C@H](CCCNC(=N)N)NC(=O)[C@H](CCCNC(=N)N)NC(=O)[C@H](Cc2c[nH]c3ccccc23)NC(=O)[C@H](Cc2c[nH]c3ccccc23)NC(=O)[C@H](Cc2c[nH]c3ccccc23)NC(=O)[C@H](Cc2c[nH]c3ccccc23)NC(=O)[C@H](Cc2c[nH]c3ccccc23)NC(=O)[C@H](Cc2c[nH]c3ccccc23)NC(=O)[C@H](CCCNC(=N)N)NC(=O)[C@H](CCCNC(=N)N)NC1=O` (cyclo(RRRRRRWWWWWW)), for which the TI in experiment [1] was 10.6.
`N=C(N)NCCC[C@@H]1NC(=O)[C@H](CCCNC(=N)N)NC(=O)[C@H](Cc2c[nH]c3ccccc23)NC(=O)[C@H](Cc2c[nH]c3ccccc23)NC(=O)[C@H](Cc2c[nH]c3ccccc23)NC(=O)[C@H](Cc2c[nH]c3ccccc23)NC(=O)[C@H](Cc2c[nH]c3ccccc23)NC(=O)[C@H](Cc2c[nH]c3ccccc23)NC(=O)[C@H](CCCNC(=N)N)NC1=O`: in experiment [1], the TI was found to be 1.02.
With `N=C(N)NCCC[C@@H]1NC(=O)[C@H](CCCNC(=N)N)NC(=O)[C@H](CCCNC(=N)N)NC(=O)[C@H](CCCNC(=N)N)NC(=O)[C@H](Cc2c[nH]c3ccccc23)NC(=O)[C@H](Cc2c[nH]c3ccccc23)NC(=O)[C@H](Cc2c[nH]c3ccccc23)NC(=O)[C@H](Cc2c[nH]c3ccccc23)NC(=O)[C@H](Cc2c[nH]c3ccccc23)NC(=O)[C@H](Cc2c[nH]c3ccccc23)NC(=O)[C@H](Cc2c[nH]c3ccccc23)NC(=O)[C@H](CCCNC(=N)N)NC(=O)[C@H](CCCNC(=N)N)NC(=O)[C@H](CCCNC(=N)N)NC1=O` (cyclo(RRRRRRRWWWWWWW)), the TI in [1] stood at 8.75.
In the case of `N=C(N)NCCC[C@@H]1NC(=O)[C@H](CCCNC(=N)N)NC(=O)[C@H](Cc2c[nH]c3ccccc23)NC(=O)[C@H](Cc2c[nH]c3ccccc23)NC(=O)[C@H](Cc2c[nH]c3ccccc23)NC1=O` (cyclo(RRWWW)), the TI in experiment [1] worked out at 3.75.
As to `N=C(N)NCCC[C@@H]1NC(=O)[C@H](CCCNC(=N)N)NC(=O)[C@H](CCCNC(=N)N)NC(=O)[C@H](Cc2c[nH]c3ccccc23)NC(=O)[C@H](Cc2c[nH]c3ccccc23)NC(=O)[C@H](Cc2c[nH]c3ccccc23)NC(=O)[C@H](Cc2c[nH]c3ccccc23)NC(=O)[C@H](Cc2c[nH]c3ccccc23)NC(=O)[C@H](Cc2c[nH]c3ccccc23)NC(=O)[C@H](Cc2c[nH]c3ccccc23)NC(=O)[C@H](CCCNC(=N)N)NC1=O` (cyclo(RRRRWWWWWWW)), the MIC against Pseudomonas aeruginosa is greater than 256 µg/mL. Moreover, the TI in experiment [1] was determined as 0.23.
In the case of `N=C(N)NCCC[C@@H]1NC(=O)[C@H](CCCNC(=N)N)NC(=O)[C@H](CCCNC(=N)N)NC(=O)[C@H](CCCNC(=N)N)NC(=O)[C@H](Cc2c[nH]c3ccccc23)NC(=O)[C@H](Cc2c[nH]c3ccccc23)NC(=O)[C@H](Cc2c[nH]c3ccccc23)NC(=O)[C@H](Cc2c[nH]c3ccccc23)NC(=O)[C@H](Cc2c[nH]c3ccccc23)NC(=O)[C@H](Cc2c[nH]c3ccccc23)NC(=O)[C@H](CCCNC(=N)N)NC(=O)[C@H](CCCNC(=N)N)NC(=O)[C@H](CCCNC(=N)N)NC1=O` (cyclo(RRRRRRRWWWWWW)), in experiment [1], the TI is 5.31.
As to `CC[C@H](C)CCCCC(=O)N[C@@H](CCN)C(=O)N[C@H](C(=O)N[C@@H](CCN)C(=O)N[C@H]1CCNC(=O)[C@H]([C@@H](C)O)NC(=O)[C@H](CCN)NC(=O)[C@H](CCN)NC(=O)[C@H](CC(C)C)NC(=O)[C@@H](Cc2ccccc2)NC(=O)[C@H](CCN)NC1=O)[C@@H](C)O` (X1-[Dab]T[Dab][Dab][Dab][dF]L[Dab][Dab]T; lactam 4-C), the result with Staphylococcus aureus [4], with Staphylococcus aureus [5], in the experiment on Escherichia coli [6] and in the experiment with Escherichia coli [7] was Active.
With `N=C(N)NCCC[C@@H]1NC(=O)[C@H](CCCNC(=N)N)NC(=O)[C@H](Cc2c[nH]c3ccccc23)NC(=O)[C@H](Cc2c[nH]c3ccccc23)NC(=O)[C@H](Cc2c[nH]c3ccccc23)NC(=O)[C@H](CCCNC(=N)N)NC1=O` (cyclo(WWWRRR)), in experiment [1], the TI worked out at 9.69.
As for `N=C(N)NCCC[C@@H]1NC(=O)[C@H](CCCNC(=N)N)NC(=O)[C@H](CCCNC(=N)N)NC(=O)[C@H](CCCNC(=N)N)NC(=O)[C@H](Cc2c[nH]c3ccccc23)NC(=O)[C@H](Cc2c[nH]c3ccccc23)NC(=O)[C@H](Cc2c[nH]c3ccccc23)NC(=O)[C@H](Cc2c[nH]c3ccccc23)NC(=O)[C@H](CCCNC(=N)N)NC(=O)[C@H](CCCNC(=N)N)NC(=O)[C@H](CCCNC(=N)N)NC1=O` (cyclo(RRRRRRRWWWW)), in [1], the TI is 11.9.
On to `N=C(N)NCCC[C@@H]1NC(=O)[C@H](CCCNC(=N)N)NC(=O)[C@H](Cc2c[nH]c3ccccc23)NC(=O)[C@H](Cc2c[nH]c3ccccc23)NC(=O)[C@H](Cc2c[nH]c3ccccc23)NC(=O)[C@H](Cc2c[nH]c3ccccc23)NC1=O` (cyclo(RRWWWW)), for which the TI in experiment [1] came out at 1.33.
Take `N=C(N)NCCC[C@@H]1NC(=O)[C@H](CCCNC(=N)N)NC(=O)[C@H](Cc2c[nH]c3ccccc23)NC(=O)[C@H](Cc2c[nH]c3ccccc23)NC(=O)[C@H](Cc2c[nH]c3ccccc23)NC(=O)[C@H](Cc2c[nH]c3ccccc23)NC(=O)[C@H](CCCNC(=N)N)NC1=O` (cyclo(RRRWWWW)): the TI in experiment [1] was found to be 13.1.
`O=C(O)c1cn(C2CC2)c2cc(N3CCNCC3)c(F)cc2c1=O`: the result with Staphylococcus aureus [4], with Staphylococcus aureus [5] and with Escherichia coli [7] was Active.
